Measured values from ChEMBL document CHEMBL4699478, “7-Azaindolequinuclidinones (7-AIQD): A novel class of cannabinoid 1 (CB1) and cannabinoid 2 (CB2) receptor ligands” (Bioorg Med Chem Lett, 2020).
Calls of active or inactive are those of the source. The rule behind the calls is not given here.

Key:
[1] = target: T1, Cannabinoid receptor 1 (Homo sapiens, UniProt P21554); test: Displacement of [3H]CP-55940 from CB1 receptor (unknown origin) by competitive binding assay
[2] = target: T2, Cannabinoid receptor 2 (Homo sapiens, UniProt P34972); test: Displacement of [3H]CP-55940 from CB2 receptor (unknown origin) by competitive binding assay
T2 sequence (P34972 whole entry): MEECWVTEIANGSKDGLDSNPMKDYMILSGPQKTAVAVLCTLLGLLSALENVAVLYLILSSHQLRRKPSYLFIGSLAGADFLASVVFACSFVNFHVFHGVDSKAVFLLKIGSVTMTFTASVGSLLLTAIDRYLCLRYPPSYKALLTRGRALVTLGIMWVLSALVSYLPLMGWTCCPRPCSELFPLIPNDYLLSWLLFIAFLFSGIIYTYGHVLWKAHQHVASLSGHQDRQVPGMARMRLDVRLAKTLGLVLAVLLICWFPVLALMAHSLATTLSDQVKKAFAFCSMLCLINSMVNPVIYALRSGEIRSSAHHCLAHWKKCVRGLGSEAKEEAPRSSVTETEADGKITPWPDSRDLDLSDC

[3] = species on record: Homo sapiens; test: Selectivity index, ratio of Ki for CB1 receptor (unknown origin) to Ki for CB2 receptor (unknown origin) by competitive binding assay
[4] = target: T2, Cannabinoid receptor 2; test: Displacement of [3H]CP-55940 from CB2 receptor (unknown origin) at 1 uM by competitive binding assay
[5] = target: T1, Cannabinoid receptor 1; test: Displacement of [3H]CP-55940 from CB1 receptor (unknown origin) at 1 uM by competitive binding assay
[6] = target: T1, Cannabinoid receptor 1; test: Inverse agonist activity at human CB1 receptor expressed in CHO cell membrane assessed as reduction in GTPgammaS binding at 10 uM by [35S]GTP-gammaS binding assay; type: functional, cell membranes
Outline: (§1)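 [35S]GTPγS binding in CHO-hCB1 membranes (hCB1R) or CHO-hCB2 membranes (hCB2R). A single 10 μM concentration of ligand was tested for change in [35S]GTPγS binding relative to basal. Agonism was read as a rise above basal, inverse agonism as a fall below basal, and neutral activity as no significant change.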

[7] = target: T2, Cannabinoid receptor 2; test: Inverse agonist activity at human CB2 receptor expressed in CHO cell membrane assessed as reduction in GTPgammaS binding at 10 uM by [35S]GTP-gammaS binding assay; type: functional, cell membranes; outline: as §1
[8] = target: T2, Cannabinoid receptor 2; test: Agonist activity at human CB2 receptor expressed in CHO cell membrane assessed as increase in GTPgammaS binding at 10 uM by [35S]GTP-gammaS binding assay; type: functional, cell membranes; outline: as §1
[9] = target: T1, Cannabinoid receptor 1; test: Agonist activity at human CB1 receptor expressed in CHO cell membrane assessed as increase in GTPgammaS binding at 10 uM by [35S]GTP-gammaS binding assay; type: functional, cell membranes; outline: as §1
[10] = target: T1, Cannabinoid receptor 1; test: Neutral antagonist activity at human CB1 receptor expressed in CHO cell membrane at 10 uM by [35S]GTP-gammaS binding assay; type: cell membranes; conditions: filed as antagonist; outline: as §1
[11] = target: T2, Cannabinoid receptor 2; test: Neutral antagonist activity at human CB2 receptor expressed in CHO cell membrane at 10 uM by [35S]GTP-gammaS binding assay; type: cell membranes; conditions: filed as antagonist; outline: as §1
[12] = target: T1, Cannabinoid receptor 1; test: Binding affinity to human CB1 receptor expressed in CHO cell membrane at 10 uM by [35S]GTP-gammaS binding assay; type: cell membranes; outline: as §1
[13] = target: T2, Cannabinoid receptor 2; test: Binding affinity to human CB2 receptor expressed in CHO cell membrane at 10 uM by [35S]GTP-gammaS binding assay; type: cell membranes; outline: as §1

T1 sequence (P21554 whole entry): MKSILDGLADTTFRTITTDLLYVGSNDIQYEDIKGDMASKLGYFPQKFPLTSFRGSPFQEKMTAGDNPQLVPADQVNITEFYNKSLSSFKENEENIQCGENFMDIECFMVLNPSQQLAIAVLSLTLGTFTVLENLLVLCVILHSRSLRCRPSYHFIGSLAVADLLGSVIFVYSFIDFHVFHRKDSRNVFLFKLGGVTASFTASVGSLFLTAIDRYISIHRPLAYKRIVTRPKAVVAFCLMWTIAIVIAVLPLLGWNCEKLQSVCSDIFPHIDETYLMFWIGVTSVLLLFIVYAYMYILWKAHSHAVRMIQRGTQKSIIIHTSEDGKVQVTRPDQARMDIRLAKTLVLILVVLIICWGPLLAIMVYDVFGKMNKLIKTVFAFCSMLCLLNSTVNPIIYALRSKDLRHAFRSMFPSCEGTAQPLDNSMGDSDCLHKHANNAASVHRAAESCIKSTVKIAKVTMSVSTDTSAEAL

O=C1/C(=C/c2cn(Cc3ccc(Cl)cc3)c3ncccc23)N2CCC1CC2
Ki [1]: 0.704 µM
Ki [2]: 0.115 µM
Ratio Ki [3]: 6.1
inhibition ([4]; filed as inverse agonist): 74.8%
inhibition ([5]; filed as inverse agonist): 68.9%
Activity ([6]; filed as inverse agonist): Active
Activity ([7]; filed as inverse agonist): Active

COc1ccc(C(=O)c2c(C)n(CCN3CCOCC3)c3cc(I)ccc23)cc1
Activity ([7]; filed as inverse agonist): Active

O=C1/C(=C/c2cn(CCN3CCOCC3)c3ncccc23)N2CCC1CC2
inhibition [4]: 7.92%
inhibition [5]: 0%

O=C1/C(=C/c2cn(CCN3CCCC3)c3ncccc23)N2CCC1CC2
inhibition [4]: 56.6%
inhibition [5]: 39.4%

OC1/C(=C/c2cn(Cc3ccccc3)c3ncccc23)N2CCC1CC2 (racemic)
inhibition [4]: 0%
inhibition [5]: 0%

OC1/C(=C/c2cn(Cc3ccc(Cl)cc3)c3ncccc23)N2CCC1CC2 (racemic)
inhibition [4]: 58.5%
inhibition [5]: 58.2%

Cc1c(C(=O)NN2CCCCC2)nn(-c2ccc(Cl)cc2Cl)c1-c1ccc(I)cc1
Activity ([6]; filed as inverse agonist): Active

N#Cc1ccc(Cn2cc(/C=C3/C(=O)C4CCN3CC4)c3cccnc32)cc1
inhibition [4]: 64.1%
inhibition [5]: 55.7%

O=C1/C(=C/c2cn(Cc3cccc(C(F)(F)F)c3)c3ncccc23)N2CCC1CC2
inhibition [4]: 56.7%
inhibition [5]: 42.5%

COc1ccc(Cn2cc(/C=C3/C(=O)C4CCN3CC4)c3cccnc32)cc1
inhibition [4]: 27.5%
inhibition [5]: 22.4%

O=C1/C(=C/c2cn(Cc3ccccc3)c3ncccc23)N2CCC1CC2
Ki [1]: 2.9 µM
Ki [2]: 0.11 µM
Ratio Ki [3]: 26.3
inhibition ([4]; filed as antagonist): 79.9%
inhibition [5]: 15.1%
Activity [8]: inactive
Activity [9]: inactive
Activity [10]: Active
Activity [6]: inactive
Activity [11]: Active
Activity [7]: inactive

O=C1/C(=C/c2cn(Cc3ccc(Br)cc3)c3ncccc23)N2CCC1CC2
Ki [1]: 1.11 µM
Ki [2]: 0.625 µM
Ratio Ki [3]: 1.8
inhibition ([4]; filed as antagonist): 67.6%
inhibition ([5]; filed as inverse agonist): 74.2%
Activity ([6]; filed as inverse agonist): Active
Activity [11]: Active

O=C1/C(=C/c2cn(Cc3ccc(F)cc3)c3ncccc23)N2CCC1CC2
Ki [1]: 0.218 µM
Ki [2]: 0.0237 µM
Ratio Ki [3]: 9.2
inhibition [4]: 100%
inhibition [5]: 87.6%
Activity [12]: Active
Activity [13]: Active
